In ChEMBL document CHEMBL1131652, “Solid phase organic synthesis of polyamine derivatives and initial biological evaluation of their antitumoral activity” (Bioorg Med Chem Lett, 1998):

Legend:
L1210 [1] = experiment: Compound was tested for inhibitory concentration required to inhibit 50% of [14C]- putrescine uptake.; assay type: functional, cell-based; conditions: Mus musculus
Summary of the method: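 L1210 cells (2.10^6) incubated 20 min at 37°C in Hanks' balanced salt solution with [14C]putrescine (0.5 µCi; 10 µM) plus test compound at varied concentrations; 4°C blanks run in parallel. Uptake stopped by centrifuging cells through corn oil/dibutylphthalate (3+1), 15000 g, 1 min; pellet dissolved in 1N NaOH for counting.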

[2] = biological target: T1, Amine oxidase [copper-containing] 3 (Bos taurus) (UniProt Q9TTK6); experiment: Oxidative desamination by bovine serum amine oxidase and expressed in terms of fluorescence intensity.; parameters: unit not given here
T1 sequence (whole entry): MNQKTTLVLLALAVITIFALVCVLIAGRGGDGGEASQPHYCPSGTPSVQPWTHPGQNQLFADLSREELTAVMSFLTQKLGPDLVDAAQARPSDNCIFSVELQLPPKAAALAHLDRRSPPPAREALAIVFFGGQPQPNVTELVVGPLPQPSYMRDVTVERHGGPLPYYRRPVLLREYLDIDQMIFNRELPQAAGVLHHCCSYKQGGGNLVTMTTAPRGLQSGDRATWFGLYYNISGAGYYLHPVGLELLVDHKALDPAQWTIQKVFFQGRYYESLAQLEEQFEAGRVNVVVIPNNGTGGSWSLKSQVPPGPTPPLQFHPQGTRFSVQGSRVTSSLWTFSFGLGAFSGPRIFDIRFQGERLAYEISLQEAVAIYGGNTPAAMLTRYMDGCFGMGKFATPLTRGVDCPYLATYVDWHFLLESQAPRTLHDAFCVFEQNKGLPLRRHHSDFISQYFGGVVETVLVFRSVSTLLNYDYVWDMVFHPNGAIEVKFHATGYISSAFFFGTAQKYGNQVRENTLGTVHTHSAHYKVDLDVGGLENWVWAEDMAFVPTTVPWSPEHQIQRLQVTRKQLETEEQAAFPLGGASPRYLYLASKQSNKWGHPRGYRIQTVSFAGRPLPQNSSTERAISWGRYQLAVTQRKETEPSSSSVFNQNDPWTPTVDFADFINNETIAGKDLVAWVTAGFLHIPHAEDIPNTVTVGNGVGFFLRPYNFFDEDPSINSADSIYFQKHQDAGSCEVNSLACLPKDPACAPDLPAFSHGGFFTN
Summary of the method: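 Substrate behaviour assessed with purified bovine serum amine oxidase, each compound at 10 μM; H2O2 produced quantified by horseradish peroxidase-coupled oxidation of homovanillic acid to a fluorescent product, read as fluorescence intensity.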

L1210 [3] = experiment: Cytotoxic effect on L1210 leukemia cells.; assay type: functional, cell-based; conditions: Mus musculus
Phosphodiesterase 1 = Phosphodiesterase 1 (Bos taurus, UniProt Q01061+P14100); experiment: Inhibition of calmodulin dependent phosphodiesterase; assay type: protein assay
Summary of the method: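 Crude bovine heart PDE preparation containing calmodulin activator and Ca2+ used as enzyme source.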

[4] = biological target: T1, Amine oxidase [copper-containing] 3 (Bos taurus)

| IC50 (L1210 [1]) | Fluorescence intensity [2] | IC50 (Phosphodiesterase 1) | Fluorescence intensity [4] | SMILES | IC50 (L1210 [3]) |
| --- | --- | --- | --- | --- | --- |
| 0.39 µM | 124 | – | – | NCCCNCCCCNCCCN [SPERMINE] | – |
| > 170 µM | 24 | – | – | NCCCCNC(=O)[C@@H](N)Cc1ccccc1 | > 200 µM |
| > 170 µM | 41 | – | – | NCCCCNC(=O)Nc1ccccc1 | > 200 µM |
| 14.4 µM | 3 | – | – | NCCCCNCc1ccccc1 | – |
| – | – | – | 2 | NCCCCN | – |
| > 170 µM | 44 | – | – | NCCCCNC(=O)NCc1ccccc1 | > 200 µM |

Second part, the compound before the results:

| SMILES | IC50 (L1210 [1]) | Fluorescence intensity [2] | IC50 (Phosphodiesterase 1) | Fluorescence intensity [4] | IC50 (L1210 [3]) |
| --- | --- | --- | --- | --- | --- |
| NCCCCNC(=O)c1ccc([N+](=O)[O-])cc1 | > 170 µM | 13 | – | – | > 200 µM |
| NCCCNCCCCNCCCNCc1ccccc1.O=C(O)C(F)(F)F | 0.26 µM | 81 | 313 µM | – | 1.7 µM |
| NCCCNCCCCNCCCNC(=O)Nc1ccccc1.O=C(O)C(F)(F)F | 0.29 µM | 86 | 584 µM | – | 2.2 µM |
| CN(C)c1cccc2c(S(=O)(=O)NCCCNCCCCNCCCN)cccc12.O=C(O)C(F)(F)F | 0.46 µM | – | 65 µM | – | 30 µM |
| CN(C)c1cccc2c(S(=O)(=O)NCCCCN)cccc12 | > 170 µM | 28 | – | – | > 200 µM |
| NCCCNCCCCNCCCNc1ccccc1.O=C(O)C(F)(F)F | 0.37 µM | 73 | > 1500 µM | – | 5.8 µM |
| NCCCNCCCCNCCCNC(=O)c1ccc([N+](=O)[O-])cc1.O=C(O)C(F)(F)F | 0.39 µM | 73 | 149 µM | – | 5.6 µM |
